Source: BindingDB's records for doi:10.1021/jm950797i (Medichem Research, 1996)

Assays:
[1] = target: T1, Gag-Pol polyprotein [489-587] (Human immunodeficiency virus 1, UniProt P04585); experiment: Inhibitory activity against RNA-dependent DNA polymerase (RDDP) of HIV-1 RT Nucleic Acid polymerase
T1 construct: 489-587
Procedure, shortened: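 Purified dimeric (p66/p51) HIV-1 RT (0.08 µg) in pH 8.0 Tris-HCl with KCl, MgCl2, DTT, glutathione, EGTA and BSA. Template-primer was 41 µM poly(rA) with 9.5 µM oligo(dT), plus 20 µM TTP and [3H]TTP. Incubated 1 h at 37 °C, stopped at 80 °C, and counted on filters. Prescreened at 200 µg/mL; IC50 taken from 10 half-log doses in duplicate.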

[2] = target: T1, Gag-Pol polyprotein [489-587]; experiment: Inhibitory activity against TIBO-resistant HIV-1 RT Nucleic Acid polymerase
[3] = target: T1, Gag-Pol polyprotein [489-587]; experiment: Inhibitory activity against DNA -dependent DNA polymerase (DDDP) of HIV-1 RT Nucleic Acid polymerase
Procedure, shortened: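 Dimeric (p66/p51) HIV-1 RT in the RT buffer, reacted 1 h at 37 °C. Template was activated calf thymus DNA (final 20 µg/mL), with dATP, dCTP and dGTP each at final 50 µM plus 5 µCi [3H]TTP. Acid-insoluble label was counted by scintillation. Prescreened at 200 µg/mL, then 10 half-log concentrations in duplicate; IC50 read from dose-response curves.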

Compound | IC50 [1] [µM] | IC50 [2] [µM] | IC50 [3] [µM]
CCCc1cc(=O)oc2c3c(c4c(c12)OC(C)(C)C=C4)O[C@@H](C)C(C)[C@@H]3O (stereo partly drawn) [(10S,12S)-12-Hydroxy-6,6,10,11-tetramethyl-4-propyl-11,12-dihydro-6H,10H-dipyrano[2,3-f;2',3'-h]chromen-2-one] | 0.97 | 17.6 | 0.7
CCCc1cc(=O)oc2c3c(c4c(c12)OC(C)(C)C=C4)O[C@@H](C)[C@H](C)[C@@H]3O | 27.8 |  | 156
CCCc1cc(=O)oc2c3c(c4c(c12)OC(C)(C)C=C4)O[C@H](C)[C@@H](C)[C@@H]3O [(10R,11S,12S)-12-Hydroxy-6,6,10,11-tetramethyl-4-propyl-11,12-dihydro-6H,10H-dipyrano[2,3-f;2',3'-h]chromen-2-one] |  | 10.1 | 0.38
